ChEMBL document CHEMBL1909630, “Azaxanthene based selective glucocorticoid receptor modulators: design, synthesis, and pharmacological evaluation of (S)-4-(5-(1-((1,3,4-thiadiazol-2-yl)amino)-2-methyl-1-oxopropan-2-yl)-5H-chromeno[2,3-b]pyridin-2-yl)-2-fluoro-N,N-dimethylbenzamide (BMS-776532) and its methylene homologue …” (J Med Chem, 2011)

What was measured:
Glucocorticoid receptor [1] = molecular target: T1, Glucocorticoid receptor (Homo sapiens, UniProt P04150); test: Displacement of GS-red from glucocorticoid receptor by fluorescence polarization assay
T1 sequence (P04150 whole entry): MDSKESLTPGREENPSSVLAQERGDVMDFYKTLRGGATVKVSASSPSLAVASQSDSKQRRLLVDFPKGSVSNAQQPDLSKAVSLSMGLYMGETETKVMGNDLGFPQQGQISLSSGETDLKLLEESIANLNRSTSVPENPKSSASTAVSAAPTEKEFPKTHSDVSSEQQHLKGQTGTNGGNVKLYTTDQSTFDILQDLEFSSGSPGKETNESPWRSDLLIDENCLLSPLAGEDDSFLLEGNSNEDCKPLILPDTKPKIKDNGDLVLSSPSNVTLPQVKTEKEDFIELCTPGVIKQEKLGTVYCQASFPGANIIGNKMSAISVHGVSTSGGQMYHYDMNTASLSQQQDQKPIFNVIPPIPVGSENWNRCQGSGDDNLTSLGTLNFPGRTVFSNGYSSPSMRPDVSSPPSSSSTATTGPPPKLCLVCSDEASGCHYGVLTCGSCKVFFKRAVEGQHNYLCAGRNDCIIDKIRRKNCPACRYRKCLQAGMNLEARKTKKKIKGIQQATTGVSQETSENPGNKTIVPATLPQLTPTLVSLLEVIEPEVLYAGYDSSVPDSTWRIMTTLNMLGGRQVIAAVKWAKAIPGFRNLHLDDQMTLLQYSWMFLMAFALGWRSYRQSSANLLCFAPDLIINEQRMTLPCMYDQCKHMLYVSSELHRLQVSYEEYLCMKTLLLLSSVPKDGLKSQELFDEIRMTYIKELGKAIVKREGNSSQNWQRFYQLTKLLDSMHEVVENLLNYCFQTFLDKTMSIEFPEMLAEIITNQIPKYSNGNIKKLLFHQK

Glucocorticoid receptor [2] = molecular target: T1, Glucocorticoid receptor; test: Transactivation activity at GR-alpha in human NP1 Hela cells assessed as inhibition of GAL4-DBD after 20 hrs by luciferase reporter gene assay; format: cell-based
Glucocorticoid receptor [3] = molecular target: T1, Glucocorticoid receptor; test: Transrepression activity at glucocorticoid receptor alpha in IL-1beta-stimulated human A549 cells assessed as inhibition of NFkappaB-dependent E-selectin transcription by luciferase reporter gene assay; format: cell-based
Glucocorticoid receptor [4] = molecular target: T1, Glucocorticoid receptor; test: Transactivation activity at glucocorticoid receptor alpha human 13D3/Huh7 cells assessed as induction of TAT activity after 4 hrs by spectrophotometry; format: cell-based, Huh-7
Glucocorticoid receptor [5] = molecular target: T1, Glucocorticoid receptor; test: Transrepression activity at glucocorticoid receptor alpha in phorbol myristate acetate-stimulated human A549 cells assessed as inhibition of AP1 response element by luciferase reporter gene assay; format: cell-based
Glucocorticoid receptor [6] = molecular target: T1, Glucocorticoid receptor; test: Transactivation activity at GR-alpha in human NP1 Hela cells assessed as induction of GAL4-DBD after 20 hrs by luciferase reporter gene assay; format: cell-based
Blood [7] = test: Antiinflammatory activity in human whole blood assessed as inhibition of IL-1beta-induced IL-8 production after overnight incubation by ELISA relative to Dexamethasone; format: functional
Procedure, shortened: (§1)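 Whole blood from two donors per experiment was collected into ACD-A. Compounds were added and the blood was incubated about 20 h at 37 °C under 5% CO2. Blood was then stimulated for 5 h with LPS (final 100 ng/mL, for TNFα) or IL-1β (final 10 ng/mL, for IL-8). Plasma TNFα or IL-8 was measured by ELISA. Efficacy was expressed as % of dexamethasone, and values are means of at least two experiments.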

Blood [8] = test: Antiinflammatory activity in human whole blood assessed as inhibition of LPS-induced TNFalpha production after overnight incubation by ELISA relative to Dexamethasone; format: functional; procedure, shortened: as §1
Blood [9] = test: Antiinflammatory activity in human whole blood assessed as inhibition of TNF-alpha-induced IL-8 production after overnight incubation by ELISA relative to dexamethasone; format: functional
Blood [10] = test: Antiinflammatory activity in human whole blood assessed as inhibition of LPS-induced TNFalpha production after overnight incubation by ELISA; format: functional, tissue-based; procedure, shortened: as §1
Blood [11] = test: Antiinflammatory activity in human whole blood assessed as inhibition of TNF-alpha-induced IL-8 production after overnight incubation by ELISA; format: functional, tissue-based
Blood [12] = test: Antiinflammatory activity in human whole blood assessed as inhibition of IL-1beta-induced IL-8 production after overnight incubation by ELISA; format: functional, tissue-based; procedure, shortened: as §1

Compound | Ki (Glucocorticoid receptor [1]) [nM] | EC50 (Glucocorticoid receptor [2]) [nM] | EC50 (Glucocorticoid receptor [3]) [nM] | EC50 (Glucocorticoid receptor [4]) [nM] | EC50 (Glucocorticoid receptor [5]) [nM] | EC50 (Glucocorticoid receptor [6]) [nM] | Imax (Blood [7]) [%] | Imax (Blood [8]) [%] | Imax (Blood [9]) [%] | EC50 (Blood [10]) [nM] | EC50 (Blood [11]) [nM] | EC50 (Blood [12]) [nM]
CNC(=O)c1ccc(-c2ccc3c(n2)Oc2ccccc2[C@@H]3C(C)(C)C(=O)Nc2nncs2)cc1 | 9.17 | 806 | 216 | > 5000 | 167 | > 10000 |  |  |  |  |  | 
CC(C)(C(=O)Nc1nncs1)[C@H]1c2ccccc2Oc2nc(-c3ccc(C(=O)N4CCC(F)(F)C4)c(F)c3)ccc21 | 2.53 | 99.3 | 20.6 | 1990 | 37.9 | 192 | 81 | 78 | 67 | 4020 | 3070 | 2490
CCc1ccc(-c2ccc3c(n2)Oc2ccccc2[C@H]3C(C)(C)C(=O)Nc2nncs2)cc1 | 1 | 27 | 8.3 | 732 | 17.7 | 108 |  |  |  |  |  | 
CCN(C)C(=O)c1ccc(-c2ccc3c(n2)Oc2ccccc2[C@H]3C(C)(C)C(=O)Nc2nncs2)cc1 | 0.67 | 36.7 | 7.8 | 740 | 17.4 | 32.4 |  | 100 |  | 78.5 |  | 
CC(C)(C(=O)Nc1nncs1)[C@@H]1c2ccccc2Oc2nc(-c3ccc(O)cc3)ccc21 | 5.7 | 201 | 108 |  | 90.8 | > 10000 |  |  |  |  |  | 
CCN(C)C(=O)c1ccc(-c2ccc3c(n2)Oc2ccccc2[C@H]3C(C)(C)C(=O)Nc2nncs2)cc1Cl | 15.7 | 721 | 64.9 | 2400 | 124 | 702 |  |  |  |  |  | 
CCS(=O)(=O)c1ccc(-c2ccc3c(n2)Oc2ccccc2[C@@H]3C(C)(C)C(=O)Nc2nncs2)cc1 | 4 | 196 | 22.8 | > 5000 | 28.6 | 206 |  |  |  |  |  | 
CC(=O)c1ccc(-c2ccc3c(n2)Oc2ccccc2[C@@H]3C(C)(C)C(=O)Nc2nncs2)cc1 | 2.9 | 31 | 10.2 | 1100 | 6.2 | 75.4 |  |  |  |  |  | 
CC(C)(C(=O)Nc1nncs1)[C@H]1c2ccccc2Oc2nc(-c3ccc(C(=O)N4CCOCC4)cc3)ccc21 | 2.6 | 28.6 | 6.3 |  | 12.4 | 39.2 |  |  |  |  |  | 
CNC(=O)c1ccc(-c2ccc3c(n2)Oc2ccccc2[C@@H]3C(C)(C)C(=O)Nc2nncs2)cc1F | 5.48 | 408 | 157 | > 5000 | 34.1 | > 10000 | 35 | 58 | 15 | 819 | > 20000 | > 20000
CC(C)(C(=O)Nc1nncs1)[C@H]1c2ccccc2Oc2nc(-c3ccc(C(=O)N4CCCCC4)cc3)ccc21 | 1.3 | 167 | 28.6 | > 5000 | 15.7 | 273 |  |  |  |  |  | 
CC(C)(C(=O)Nc1nncs1)[C@H]1c2ccccc2Oc2nc(-c3ccc(C(=O)N4CCCC4)c(F)c3)ccc21 | 1.96 | 205 | 29.2 | 389 | 25 | 177 | 86 | 80 | 61 | 886 | 1300 | 238
Cc1ccc(-c2ccc3c(n2)Oc2ccccc2[C@@H]3C(C)(C)C(=O)Nc2nncs2)cc1 | 2.5 | 260 | 26.6 | > 5000 | 46.8 | 2210 |  |  |  |  |  | 
CC(C)(C(=O)Nc1nncs1)[C@H]1c2ccccc2Oc2nc(-c3ccccc3)ccc21 |  | 187 |  | > 5000 | > 1500 | > 10000 |  |  |  |  |  | 
C[C@@H]1C[C@H]2[C@@H]3CCC4=CC(=O)C=C[C@]4(C)[C@@]3(F)[C@@H](O)C[C@]2(C)[C@@]1(O)C(=O)CO [DEXAMETHASONE] |  |  |  |  |  |  |  |  |  | 6.9 |  | 5.1
CN(C)C(=O)c1cnc(-c2ccc3c(c2)Oc2ccccc2C3C(C)(C)C(=O)Nc2nncs2)nc1 (racemic) | 4.2 | 592 |  |  | 183 | 596 |  |  |  |  |  | 
CC(C)(C(=O)Nc1nncs1)C1c2ccccc2Oc2ncccc21 (racemic) | 412 |  |  |  |  |  |  |  |  |  |  | 
CC(C)(C(=O)Nc1nncs1)[C@H]1c2ccccc2Oc2nc(-c3ccc(C(=O)N4CCCCC4)c(F)c3)ccc21 | 1.68 | 204 | 25.6 | > 5000 | 27.5 | > 10000 | 27 | 73 | 45 | 5470 | > 20000 | 3190
CN(C)C(=O)c1ccc(-c2ccc3c(c2)Oc2ccccc2C3C(C)(C)C(=O)Nc2nncs2)cc1 (racemic) | 8.6 | 610 | 74.9 | > 5000 | 77.9 | > 10000 |  |  |  |  |  | 
CC(=O)c1ccc(-c2ccc3c(n2)Oc2ccccc2[C@@H]3C(C)(C)C(=O)Nc2nncs2)cc1F | 6 | 134 |  | > 5000 | 42 | > 10000 |  |  |  |  |  | 
Cc1ccccc1-c1ccc2c(n1)Oc1ccccc1[C@@H]2C(C)(C)C(=O)Nc1nncs1 | 10.5 | 1560 | > 5000 | > 5000 | 122 | > 10000 |  |  |  |  |  | 
CC(C)(C(=O)Nc1nncs1)[C@H]1c2ccccc2Oc2nc(-c3ccc(C(=O)N4CCC(F)(F)C4)c(Cl)c3)ccc21 | 3.08 | 130 | 33.8 | 329 | 50 | 165 | 82 | 85 | 59 | 932 | 2850 | 5250
Cc1cccc(-c2ccc3c(n2)Oc2ccccc2[C@@H]3C(C)(C)C(=O)Nc2nncs2)c1 | 24 | 1560 | > 5000 | > 5000 | 654 | > 10000 |  |  |  |  |  | 
CN(C)c1ccc(-c2ccc3c(n2)Oc2ccccc2[C@@H]3C(C)(C)C(=O)Nc2nncs2)cc1 | 3.8 | 242 | 20 |  | 13.6 | 926 |  |  |  |  |  | 
CN(C)C(=O)c1ccc(-c2ccc3c(n2)Oc2ccccc2[C@H]3C(C)(C)C(=O)Nc2nncs2)cc1 |  | 1740 |  | > 5000 | > 10000 | > 10000 |  |  |  |  |  | 
COc1ccc(-c2ccc3c(n2)Oc2ccccc2[C@@H]3C(C)(C)C(=O)Nc2nncs2)cc1 | 1.2 | 105 | 21.3 | > 5000 | 28.3 | > 10000 |  |  |  |  |  | 
CN(C)C(=O)c1ccc(-c2ccc3c(c2)Oc2ccccc2C3C(C)(C)C(=O)Nc2nncs2)nc1 (racemic) | 4.1 | 162 |  | > 5000 | 58 | 382 |  |  |  |  |  | 
COc1ccc(-c2ccc3c(n2)Oc2ccccc2[C@H]3C(C)(C)C(=O)Nc2nncs2)cc1 | 49.5 | 4360 | 355 | > 5000 | > 10000 | > 10000 |  |  |  |  |  | 
CC(C)(C(=O)Nc1nncs1)[C@H]1c2ccccc2Oc2nc(-c3ccc(C(N)=O)cc3)ccc21 |  | 202 |  | > 5000 | > 10000 | > 10000 |  |  |  |  |  | 
CC(C)(C(=O)Nc1nncs1)[C@H]1c2ccccc2Oc2nc(-c3ccc(C(=O)O)cc3)ccc21 | 15.4 | > 5000 | 1090 |  | 544 | > 10000 |  |  |  |  |  | 
